Measured values: ChEMBL document CHEMBL4706770, “SD-91 as A Potent and Selective STAT3 Degrader Capable of Achieving Complete and Long-Lasting Tumor Regression” (ACS Med Chem Lett, 2021)
Active and inactive are the calls of the source. The rule behind the calls is not given here.

How the values were obtained:
[1] = molecular target: Protein cereblon/Signal transducer and activator of transcription 2 (Homo sapiens) (UniProt Q96SW2+P52630); assay: Protac activity at CRBN/STAT2 in human SU-DHL-1 cells […] at 0.25 to 100 uM incubated for 4 hrs by Western blot analysis; assay type: cell-based; conditions: dose lower 0.25 µM
Chain of Protein cereblon/Signal transducer and activator of transcription 2 (Homo sapiens) (P52630 whole entry, looked up): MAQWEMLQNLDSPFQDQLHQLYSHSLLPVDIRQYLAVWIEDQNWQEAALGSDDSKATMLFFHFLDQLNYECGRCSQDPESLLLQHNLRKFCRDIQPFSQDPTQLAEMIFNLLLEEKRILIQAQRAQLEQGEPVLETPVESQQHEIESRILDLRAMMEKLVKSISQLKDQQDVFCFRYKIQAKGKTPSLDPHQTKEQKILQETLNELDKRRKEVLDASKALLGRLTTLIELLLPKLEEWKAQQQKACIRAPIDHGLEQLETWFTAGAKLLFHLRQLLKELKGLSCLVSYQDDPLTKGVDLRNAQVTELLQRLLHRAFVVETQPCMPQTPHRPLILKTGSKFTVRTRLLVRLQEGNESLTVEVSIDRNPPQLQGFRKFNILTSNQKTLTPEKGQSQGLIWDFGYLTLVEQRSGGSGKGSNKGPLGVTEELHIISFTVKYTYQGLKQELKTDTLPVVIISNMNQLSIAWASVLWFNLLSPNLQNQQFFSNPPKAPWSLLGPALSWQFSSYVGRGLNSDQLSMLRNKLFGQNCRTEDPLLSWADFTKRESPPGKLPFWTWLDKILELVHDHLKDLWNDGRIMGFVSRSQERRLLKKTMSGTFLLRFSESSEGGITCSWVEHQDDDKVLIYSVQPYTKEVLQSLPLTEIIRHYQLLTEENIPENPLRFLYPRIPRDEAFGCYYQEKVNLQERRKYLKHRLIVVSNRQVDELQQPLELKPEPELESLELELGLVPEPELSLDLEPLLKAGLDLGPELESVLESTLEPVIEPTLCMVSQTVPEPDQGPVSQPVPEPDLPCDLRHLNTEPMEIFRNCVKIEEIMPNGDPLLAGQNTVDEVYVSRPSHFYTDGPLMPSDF
Chain of Protein cereblon/Signal transducer and activator of transcription 2 (Homo sapiens) (Q96SW2 whole entry, looked up): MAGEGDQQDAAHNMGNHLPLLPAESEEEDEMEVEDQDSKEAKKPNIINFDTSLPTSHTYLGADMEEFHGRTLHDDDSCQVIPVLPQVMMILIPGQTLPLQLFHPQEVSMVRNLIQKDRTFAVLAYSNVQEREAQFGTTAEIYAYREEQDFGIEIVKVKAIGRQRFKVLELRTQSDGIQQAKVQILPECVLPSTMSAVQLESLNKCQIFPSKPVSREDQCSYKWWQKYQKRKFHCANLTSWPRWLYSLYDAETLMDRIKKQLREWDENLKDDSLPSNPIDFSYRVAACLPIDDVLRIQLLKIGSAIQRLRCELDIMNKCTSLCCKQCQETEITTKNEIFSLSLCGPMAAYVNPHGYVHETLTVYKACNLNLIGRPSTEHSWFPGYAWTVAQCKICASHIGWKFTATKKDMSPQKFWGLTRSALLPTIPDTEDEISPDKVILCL

[2] = molecular target: Protein cereblon/Signal transducer and activator of transcription 6 (Homo sapiens) (UniProt P42226+Q96SW2); assay: Protac activity at CRBN/STAT6 in human SU-DHL-1 cells assessed as STAT6 degradation at 0.25 to 100 uM incubated for 4 hrs by Western blot analysis; assay type: cell-based; conditions: dose 0.25-100 µM
Chain of Protein cereblon/Signal transducer and activator of transcription 6 (Homo sapiens) (P42226 2-847 limits assumed): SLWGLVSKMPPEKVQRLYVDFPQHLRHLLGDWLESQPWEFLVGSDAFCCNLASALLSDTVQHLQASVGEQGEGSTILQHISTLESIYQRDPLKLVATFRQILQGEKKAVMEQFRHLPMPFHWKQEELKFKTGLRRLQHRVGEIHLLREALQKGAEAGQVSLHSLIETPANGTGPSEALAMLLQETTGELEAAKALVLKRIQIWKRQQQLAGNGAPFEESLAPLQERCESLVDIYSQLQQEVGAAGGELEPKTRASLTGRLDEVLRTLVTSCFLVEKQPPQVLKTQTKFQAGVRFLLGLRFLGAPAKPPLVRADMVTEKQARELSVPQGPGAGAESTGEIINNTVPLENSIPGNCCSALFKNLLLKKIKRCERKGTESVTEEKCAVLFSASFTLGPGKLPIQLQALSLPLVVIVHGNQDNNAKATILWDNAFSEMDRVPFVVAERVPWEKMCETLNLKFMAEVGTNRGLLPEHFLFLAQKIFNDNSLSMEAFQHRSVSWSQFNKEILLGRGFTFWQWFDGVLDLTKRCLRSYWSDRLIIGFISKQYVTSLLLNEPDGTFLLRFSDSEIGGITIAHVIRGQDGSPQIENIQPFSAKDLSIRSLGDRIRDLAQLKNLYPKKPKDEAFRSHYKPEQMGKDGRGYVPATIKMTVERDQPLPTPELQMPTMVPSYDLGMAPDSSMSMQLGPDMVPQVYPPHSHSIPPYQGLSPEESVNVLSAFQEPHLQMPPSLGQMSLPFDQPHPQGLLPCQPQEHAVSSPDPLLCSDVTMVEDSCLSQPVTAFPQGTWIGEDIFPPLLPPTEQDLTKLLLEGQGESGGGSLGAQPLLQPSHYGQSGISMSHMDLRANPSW
Chain of Protein cereblon/Signal transducer and activator of transcription 6 (Homo sapiens) (Q96SW2 whole entry partner): as the sequence (Q96SW2 whole entry, looked up) above

[3] = molecular target: Protein cereblon/Signal transducer and activator of transcription 4 (Homo sapiens) (UniProt Q96SW2+Q14765); assay: Protac activity at CRBN/STAT4 in human SUP-M2 cells assessed as STAT4 degradation at 0.25 to 100 uM incubated for 4 hrs by Western blot analysis; assay type: cell-based; conditions: SUPM2, dose 0.25-100 µM
Chain of Protein cereblon/Signal transducer and activator of transcription 4 (Homo sapiens) (Q14765 whole entry, looked up): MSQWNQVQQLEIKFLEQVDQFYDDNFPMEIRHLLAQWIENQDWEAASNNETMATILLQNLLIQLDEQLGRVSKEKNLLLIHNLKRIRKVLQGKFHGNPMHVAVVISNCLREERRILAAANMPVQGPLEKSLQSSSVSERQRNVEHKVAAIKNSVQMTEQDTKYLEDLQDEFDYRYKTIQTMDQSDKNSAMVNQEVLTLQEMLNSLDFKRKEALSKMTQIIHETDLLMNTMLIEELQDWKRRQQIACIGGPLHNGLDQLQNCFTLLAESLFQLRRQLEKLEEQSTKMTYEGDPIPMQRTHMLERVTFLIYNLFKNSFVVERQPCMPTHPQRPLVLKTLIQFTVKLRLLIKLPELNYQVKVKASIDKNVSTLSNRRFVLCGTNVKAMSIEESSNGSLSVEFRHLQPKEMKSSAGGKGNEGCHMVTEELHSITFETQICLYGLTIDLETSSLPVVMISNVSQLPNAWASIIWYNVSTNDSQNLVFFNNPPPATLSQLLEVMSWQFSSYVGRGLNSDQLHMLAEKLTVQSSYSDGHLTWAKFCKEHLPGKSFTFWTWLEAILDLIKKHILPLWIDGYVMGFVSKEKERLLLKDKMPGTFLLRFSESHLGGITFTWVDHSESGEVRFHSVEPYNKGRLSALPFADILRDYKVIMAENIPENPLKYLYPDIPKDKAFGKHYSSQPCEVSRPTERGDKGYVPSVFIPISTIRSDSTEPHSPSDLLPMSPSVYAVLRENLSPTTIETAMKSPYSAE
Chain of Protein cereblon/Signal transducer and activator of transcription 4 (Homo sapiens) (Q96SW2 whole entry, looked up): as the sequence (Q96SW2 whole entry, looked up) above

[4] = Stability of compound in buffer pH 8 assessed as conversion to (2-(((5S,8S,10aR)-8-(((S)-5-amino-1-(benzhydrylamino)-1,5-dioxopentan-2-yl)carbamoyl)-3-(8-(2-(2,6-dioxopiperidin-3-yl)-1-oxoisoindolin-4-yl)oct-7-ynoyl)-6-oxodecahydropyrrolo[1,2-a][1,5]diazocin-5-yl)carbamoyl)-1H-indole-5-carbonyl)phosphonic acid by measuring half life by LC/MS/MS analysis; assay type: physicochemical
How it was run: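 SD-36 incubated in pH 8 buffer at room temperature; percentages of parent and hydrolysis products followed over time; half-life of conversion derived from the time course.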

[5] = Drug metabolism buffer pH 4 assessed as conversion to (2-(((5S,8S,10aR)-8-(((S)-5-amino-1-(benzhydrylamino)-1,5-dioxopentan-2-yl)carbamoyl)-3-(8-(2-(2,6-dioxopiperidin-3-yl)-1-oxoisoindolin-4-yl)oct-7-ynoyl)-6-oxodecahydropyrrolo[1,2-a][1,5]diazocin-5-yl)carbamoyl)-1H-indole-5-carbonyl)phosphonic acid by measured after 96 hrs at 37 degC by LC/MS/MS analysis
[6] = Drug metabolism buffer pH 8 assessed as conversion to 5-amino-4-(4-(8-((5S,8S,10aR)-8-((S)-5-amino-1-(benzhydrylamino)-1,5-dioxopentan-2-ylcarbamoyl)-6-oxo-5-(5-(phosphonocarbonyl)-1H-indole-2-carboxamido)octahydropyrrolo[1,2-a][1,5]diazocin-3(4H)-yl)-8-oxooct-1-ynyl)-1-oxoisoindolin-2-yl)-5-oxopentanoic acid measured upto 100 hrs by LC/MS/MS analysis; conditions: time hrs <=100
How it was run: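 Parent compound incubated in buffer at pH 4 or pH 8, at room temperature or 37 °C. Percentages of the parent, the hydrolysis product and the glutarimide ring-opened product followed over time, up to 96 h.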

[7] = molecular target: T1, Signal transducer and activator of transcription 3 (Homo sapiens, UniProt P40763); assay: Induction of STAT3 degradation in human MOLM-16 cells assessed as decrease in STAT3 level at 1 uM incubated for 4 hrs by proteomic analysis; assay type: cell-based; conditions: MOLM16
T1 sequence (P40763 whole entry): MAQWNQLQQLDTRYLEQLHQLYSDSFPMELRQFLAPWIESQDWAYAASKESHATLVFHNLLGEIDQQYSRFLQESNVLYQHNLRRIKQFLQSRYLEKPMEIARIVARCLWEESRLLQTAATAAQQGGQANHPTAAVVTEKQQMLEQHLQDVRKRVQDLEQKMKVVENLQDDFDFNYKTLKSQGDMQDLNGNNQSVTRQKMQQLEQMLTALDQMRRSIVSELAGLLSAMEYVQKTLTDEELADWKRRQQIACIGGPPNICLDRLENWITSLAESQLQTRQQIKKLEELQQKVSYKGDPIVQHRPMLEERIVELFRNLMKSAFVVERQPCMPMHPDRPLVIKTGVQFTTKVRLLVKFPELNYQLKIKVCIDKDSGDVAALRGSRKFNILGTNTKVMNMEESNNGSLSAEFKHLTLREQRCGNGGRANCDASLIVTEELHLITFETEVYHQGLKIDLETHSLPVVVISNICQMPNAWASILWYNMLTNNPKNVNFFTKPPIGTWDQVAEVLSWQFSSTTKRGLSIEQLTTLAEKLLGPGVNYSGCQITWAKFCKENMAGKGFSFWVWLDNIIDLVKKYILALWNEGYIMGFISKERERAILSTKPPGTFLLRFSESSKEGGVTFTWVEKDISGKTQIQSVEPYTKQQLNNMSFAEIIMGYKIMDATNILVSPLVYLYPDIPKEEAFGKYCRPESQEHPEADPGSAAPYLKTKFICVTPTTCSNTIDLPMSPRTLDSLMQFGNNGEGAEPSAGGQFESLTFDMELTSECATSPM
How it was run: (§1)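 MOLM-16 cells treated with 1 or 10 μM for 4 h. Protein levels measured by quantitative proteomics across more than 7000 proteins.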

[8] = molecular target: T1, Signal transducer and activator of transcription 3; assay: Induction of STAT3 degradation in human MOLM-16 cells assessed as decrease in STAT3 level at 10 uM incubated for 4 hrs by proteomic analysis; assay type: cell-based; conditions: MOLM16; how it was run: as §1
Mus musculus [9] = assay: In vivo induction of STAT3 degradation in SCID mouse xenografted with human MOLM16 cells assessed as reduction in STAT3 in tumor tissue at 50 mg/kg, iv measured after 24 hrs by immunoblotting analysis; assay type: functional, organism-based
How it was run: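 SCID mice bearing MOLM-16 tumors given a single iv dose of 50 mg/kg or dosing vehicle. Tumor lysates immunoblotted for STAT3, STAT1 and STAT6 at time points from 1 h to at least 24 h.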

Mus musculus [10] = assay: In vivo induction of STAT3 degradation in SCID mouse xenografted with human MOLM16 cells assessed as reduction in phosphorylated STAT3 level in tumor tissue at 50 mg/kg, iv measured after 24 hrs by immunoblotting analysis; assay type: functional, organism-based
How it was run: (§2)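 SCID mice bearing MOLM-16 or SU-DHL-1 xenografts given a single iv dose of 50 mg/kg or dosing vehicle. Tumor lysates immunoblotted for p-STAT3 Y705 and total STAT3 at time points up to 48 h (MOLM-16) and 24 h (SU-DHL-1).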

Mus musculus [11] = assay: In vivo induction of STAT3 degradation in SCID mouse xenografted with human SU-DHL-1 cells assessed as reduction in phosphorylated STAT3 level in tumor tissue at 50 mg/kg, iv measured after 24 hrs by immunoblotting analysis; assay type: functional, organism-based; how it was run: as §2
[12] = Antitumor activity against human MOLM16 cells xenografted in SCID mouse assessed as tumor regression at 50 mg/kg, iv administered weekly measured after 2 weeks; assay type: functional
How it was run: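 SCID mice bearing MOLM-16 xenografts given compound iv once weekly at 25 or 50 mg/kg. Tumor volume and body weight measured every 2 days. Growth inhibition expressed against vehicle-treated controls.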

Mus musculus [13] = assay: In vivo induction of STAT3 degradation in SCID mouse xenografted with human SU-DHL-1 cells assessed as reduction in total STAT3 level in tumor tissue at 50 mg/kg, iv measured after 24 hrs by immunoblotting analysis; assay type: functional, organism-based; how it was run: as §2
[14] = Toxicity in SCID mouse xenografted with human MOLM16 cells assessed as toxic effects at 25 to 50 mg/kg, iv for 65 days; assay type: organism-based; conditions: in vivo, 1560 h, dose 25-50 mg/kg, time 65 day
How it was run: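 SCID mice bearing MOLM-16 xenografts dosed intravenously at 25 or 50 mg/kg on a weekly schedule; vehicle 10% PEG400/90% PBS; body weight and tumor volume measured every 2 days; signs of toxicity monitored during and after treatment.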

| SMILES | Activity [1] | Activity [2] | Activity [3] | t1/2 [4] [h] | Drug metabolism [5] [%] | Drug metabolism [6] | Activity [7] | Activity [8] | Activity (Mus musculus [9]) | Activity (Mus musculus [10]) | Activity (Mus musculus [11]) | Activity [12] [%] | Activity (Mus musculus [13]) | Activity [14] |
| --- | --- | --- | --- | --- | --- | --- | --- | --- | --- | --- | --- | --- | --- | --- |
| NC(=O)CC[C@H](NC(=O)[C@@H]1CC[C@@H]2CCN(C(=O)CCCCCC#Cc3cccc4c3CN(C3CCC(=O)NC3=O)C4=O)C[C@H](NC(=O)c3cc4cc(C(F)(F)P(=O)(O)O)ccc4[nH]3)C(=O)N21)C(=O)NC(c1ccccc1)c1ccccc1 (some centres undefined) | inactive | inactive | inactive | 22 | 25 | Metabolite detected | – | – | – | – | – | – | – | – |
| NC(=O)CC[C@H](NC(=O)[C@@H]1CC[C@@H]2CCN(C(=O)CCCCCC#Cc3cccc4c3CN(C3CCC(=O)NC3=O)C4=O)C[C@H](NC(=O)c3cc4cc(C(=O)P(=O)(O)O)ccc4[nH]3)C(=O)N21)C(=O)NC(c1ccccc1)c1ccccc1 (some centres undefined) | – | – | – | – | – | – | Active | Active | Active | Active | Active | 100 | Active | Non-Toxic |
